In brackets after ≈: the same amount, converted by molar mass.
Tests used:
[1] = tested on: Mycobacterium tuberculosis; assay: Antimycobacterial activity against Mycobacterium tuberculosis H37Rv after 7 days by resazurin based microdilution assay; type: functional; details: 168 h
Method in brief: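 M. tuberculosis H37Rv in resazurin microtitre assay (REMA) with two-fold serial dilutions of compound; isoniazid as reference drug. MIC taken as lowest concentration giving complete inhibition, read visually by colour change (blue stays blue without growth, turns pink with growth).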

[2] = Cytotoxicity against african green monkey Vero C1008 cells after 72 hrs by MTT assay; type: cell-based; details: chlorocebus sabaeus
Method in brief: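 Mammalian VERO C1008 cells were exposed to the compounds in microtitre plates, viability was read by MTT assay, and CC50 values were determined.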

| Structure (SMILES) | MIC [1] | CC50 at 72 h [2] |
| --- | --- | --- |
| O=C(/C=C/c1ccccc1)Nc1nnc(-c2ccccc2)[nH]1 | 86.2 µM (≈ 25 µg/mL) | 1570 µM |
| O=C(/C=C/c1ccc(Cl)cc1)Nc1nnc(-c2ccccc2)[nH]1 | 92.6 µM (≈ 30.1 µg/mL) | 1620 µM |
| COc1ccc(/C=C/C(=O)Nc2nnc(-c3ccccc3)[nH]2)cc1 | 39.1 µM (≈ 12.5 µg/mL) | 1280 µM |
| Cc1ccc(/C=C/C(=O)Nc2nnc(-c3ccccc3)[nH]2)cc1 | 82.2 µM (≈ 25 µg/mL) | 1760 µM |
| O=C(/C=C/c1ccc(O)cc1)Nc1nnc(-c2ccccc2)[nH]1 | 40.8 µM (≈ 12.5 µg/mL) | 1850 µM |
| Nc1ccc(/C=C/C(=O)Nc2nnc(-c3ccccc3)[nH]2)cc1 | 20.5 µM (≈ 6.26 µg/mL) | 1910 µM |
| O=C(/C=C/c1ccc2c(c1)COC2)Nc1nnc(-c2ccccc2)[nH]1 | 18.8 µM (≈ 6.25 µg/mL) | 1820 µM |
| COc1ccc(/C=C/C(=O)Nc2nnc(-c3ccccc3)[nH]2)cc1OC | 4.6 µM (≈ 1.61 µg/mL) | 1210 µM |
| O=C(/C=C/c1cccc(Cl)c1)Nc1nnc(-c2ccccc2)[nH]1 | 38.6 µM (≈ 12.5 µg/mL) | 1470 µM |
| O=C(/C=C/c1cccc([N+](=O)[O-])c1)Nc1nnc(-c2ccccc2)[nH]1 | 9.7 µM (≈ 3.25 µg/mL) | 1990 µM |
| O=C(/C=C/c1ccco1)Nc1nnc(-c2ccccc2)[nH]1 | 11.6 µM (≈ 3.25 µg/mL) | 2180 µM |
| O=C(/C=C/c1ccc([N+](=O)[O-])s1)Nc1nnc(-c2ccccc2)[nH]1 | 4.8 µM (≈ 1.64 µg/mL) | 1670 µM |
| C=C(C)COc1ccc(/C=C/C(=O)Nc2nnc(-c3ccccc3)[nH]2)cc1 | 9 µM (≈ 3.24 µg/mL) | 1420 µM |
| O=C(/C=C/c1ccc(OC(F)(F)F)cc1)Nc1nnc(-c2ccccc2)[nH]1 | 8.6 µM (≈ 3.22 µg/mL) | 1560 µM |
| NNC(=O)c1ccncc1 [ISONIAZID] | 1.8 µM (≈ 0.247 µg/mL) | 1460 µM |
